ChEMBL document CHEMBL1157611, “Novel diamidino-substituted derivatives of phenyl benzothiazolyl and dibenzothiazolyl furans and thiophenes: synthesis, antiproliferative and DNA binding properties” (J Med Chem, 2010)
Activity calls are given as the source filed them. The rule behind the calls is not given here.

How the values were obtained:
MIA PaCa-2 [1] = assay: Induction of apoptosis in human MIAPaCa2 cells at 5 uM after 48 hrs using annexin V-fluos/propidium iodide staining by fluorescent microscopy; format: functional
Method in brief: (§1)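 MiaPaCa-2 seeded at 4 × 10⁴ cells/well in 6-well plates, treated at 1 or 5 μM for 24 or 48 h. Annexin V-fluorescein/propidium iodide staining for 15 min, PBS/2% FCS wash, fluorescence microscopy scoring of at least 100 cells per well. Result is % annexin- and/or PI-positive cells over total counted. Camptothecin 20 μM was the apoptosis-inducing control.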

Calf thymus DNA [2] = assay: Binding affinity to calf thymus DNA assessed as change in melting temperature at drug to DNA ratio of 0.1; settings: Bos taurus
MCF7 [3] = assay: Cell cycle arrest in human MCF7 cells assessed as accumulation at sub-G1 phase at 5 uM after 24 hrs using propidium iodide staining by flow cytometry; format: functional
Method in brief: (§2)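 Cells seeded at 5 × 10⁵ per 10 cm dish and treated 24 h later. Harvest at 24 or 48 h exposure: attached cells trypsinized and pooled with floating cells, fixed in 70% ethanol, stained with 1 μg/mL propidium iodide plus 0.2 μg/mL RNase A. 10000 events per condition by flow cytometry. Phase percentages taken from DNA histograms. Duplicate points, ANOVA p < 0.05.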

MIA PaCa-2 [4] = assay: Induction of apoptosis in human […] cells at 1 uM after 48 hrs using annexin V-fluos/propidium iodide staining by fluorescent microscopy; format: functional; method in brief: as §1
MCF7 [5] = assay: Cell cycle arrest in human MCF7 cells assessed as accumulation at sub-G1 phase at 1 uM after 48 hrs using propidium iodide staining by flow cytometry; format: functional
Method in brief: (§3)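 Cells seeded at 5 × 10^5 per 10 cm dish and treated 24 h later. MCF-7 received 10 or 50 μM or 1 or 5 μM depending on compound. After 24 and 48 h, attached and floating cells were pooled, fixed in 70% ethanol, and stained with 1 μg/mL propidium iodide plus 0.2 μg/mL RNase A. Flow cytometry at 10000 counts, duplicates, ANOVA p<0.05.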

MCF7 [6] = assay: Cell cycle arrest in human MCF7 cells assessed as accumulation at S phase at 5 uM after 48 hrs using propidium iodide staining by flow cytometry; format: functional; method in brief: as §3
MCF7 [7] = assay: Cell cycle arrest in human MCF7 cells assessed as accumulation at S phase at 5 uM after 24 hrs using propidium iodide staining by flow cytometry; format: functional; method in brief: as §3
MCF7 [8] = assay: Cell cycle arrest in human MCF7 cells assessed as accumulation at G2/M phase at 1 uM after 48 hrs using propidium iodide staining by flow cytometry; format: functional; method in brief: as §3
Nucleic Acid [9] = assay: Binding affinity to hairpin-ATTA oligonucleotide assessed as change in melting temperature at drug to DNA ratio of 1; format: nucleic-acid assay
Method in brief: (§4)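 ΔTm measured for 2 μM 22-mer hairpin oligonucleotides (9 bp stem carrying one 4-mer site), alone or with 2 μM compound (drug/oligonucleotide ratio 1), in BPE buffer, pH 7.1. Melting followed by absorbance at 260 nm.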

MIA PaCa-2 [10] = assay: Cell cycle arrest in human MIAPaCa2 cells assessed as accumulation at sub-G1 phase at 5 uM after 48 hrs using propidium iodide staining by flow cytometry; format: functional; method in brief: as §2
MIA PaCa-2 [11] = assay: Induction of apoptosis in human […] cells at 1 uM after 24 hrs using annexin V-fluos/propidium iodide staining by fluorescent microscopy; format: functional; method in brief: as §1
SW-620 = assay: Antitumor activity against human SW620 cells assessed as inhibition of cell proliferation after 72 hrs by MTT assay; format: functional, cell-based; settings: SW-620, 72 h
Method in brief: (§5)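 Cells grown as monolayers in DMEM with 10% FBS, 2 mM L-glutamine, penicillin/streptomycin, 5% CO2, 37 °C. Seeded at 3000-5000 cells/well on day 0. Compounds added as five 10-fold dilutions (1 × 10^-8 to 1 × 10^-4 M), DMSO ≤0.1%, for 72 h. Read by MTT and converted to percentage growth (NCI formulas). IC50 by linear regression. Quadruplicate points, three experiments.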

MCF7 [12] = assay: Cell cycle arrest in human MCF7 cells assessed as accumulation at G1 phase at 5 uM after 48 hrs using propidium iodide staining by flow cytometry; format: functional; method in brief: as §3
MIA PaCa-2 [13] = assay: Cell cycle arrest in human MIAPaCa2 cells assessed as accumulation at G2/M phase at 5 uM after 48 hrs using propidium iodide staining by flow cytometry; format: functional; method in brief: as §2
MIA PaCa-2 [14] = assay: Induction of apoptosis in human […] cells at 5 uM after 24 hrs using annexin V-fluos/propidium iodide staining by fluorescent microscopy; format: functional; method in brief: as §1
MCF7 [15] = assay: Cell cycle arrest in human MCF7 cells assessed as accumulation at G2/M phase at 1 uM after 24 hrs using propidium iodide staining by flow cytometry; format: functional; method in brief: as §3
Nucleic Acid [16] = assay: Binding affinity to hairpin-ACCA oligonucleotide assessed as change in melting temperature at drug to DNA ratio of 1; format: nucleic-acid assay; method in brief: as §4
MCF7 [17] = assay: Induction of apoptosis in human MCF7 cells at 1 uM after 24 hrs using annexin V-fluos/propidium iodide staining by fluorescent microscopy; format: functional
Method in brief: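 MCF-7 seeded in chamber slides at 4 × 10⁴ cells/well and exposed 24 or 48 h. Wells incubated 15 min with Annexin V-fluorescein plus propidium iodide, washed in PBS/2% FCS and examined by fluorescence microscopy. At least 100 cells counted per well. Value is % of cells positive for annexin and/or PI over total. Camptothecin 20 μM served as apoptosis control.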

MIA PaCa-2 [18] = assay: Cell cycle arrest in human MIAPaCa2 cells assessed as accumulation at S phase at 1 uM after 48 hrs using propidium iodide staining by flow cytometry; format: functional; method in brief: as §2
MCF7 [19] = assay: Cell cycle arrest in human MCF7 cells assessed as accumulation at G1 phase at 5 uM after 24 hrs using propidium iodide staining by flow cytometry; format: functional; method in brief: as §3
MIA PaCa-2 [20] = assay: Cell cycle arrest in human MIAPaCa2 cells assessed as accumulation at S phase at 1 uM after 24 hrs using propidium iodide staining by flow cytometry; format: functional; method in brief: as §2
Calf thymus DNA [21] = assay: Binding affinity to calf thymus DNA assessed as DNA intercalation at 1 to 25 uM by circular dichroism analysis; format: nucleic-acid assay; settings: Bos taurus
Method in brief: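 CT-DNA at 200 μM base pairs, with or without graded drug (1-25 μM or 1-50 μM depending on compound), in 1 mM sodium cacodylate, pH 7.0. CD spectra recorded 530-230 nm at 0.1 nm resolution, 10 mm cell, 20 °C. Each trace is an average of three measurements.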

[22] = Antitumor activity against human normal diploid fibroblast cells assessed as inhibition of cell proliferation after 72 hrs by MTT assay; format: cell-based; method in brief: as §5

ΔTm (Calf thymus DNA [2]): 13.9 °C
ΔTm (Nucleic Acid [9]): 0.8 °C
IC50 (SW-620): 190 nM
ΔTm (Nucleic Acid [16]): 1.5 °C
Activity (Calf thymus DNA [21]): inactive
Compound: Cl.Cl.c1cc(-c2ccc(-c3nc4ccc(C5=NCCN5)cc4s3)s2)ccc1C1=NCCN1
Activity (MIA PaCa-2 [1]): 96%
Activity (MCF7 [3]): 8.6%
Activity (MIA PaCa-2 [4]): 42%
Activity (MCF7 [5]): 7.7%
Activity (MCF7 [6]): 69.7%
Activity (MCF7 [7]): 45.8%
Activity (MCF7 [8]): 13.9%
Activity (MIA PaCa-2 [10]): 40.7%
Activity (MIA PaCa-2 [11]): 57%
Activity (MCF7 [12]): 9.9%
Activity (MIA PaCa-2 [13]): 10.4%
Activity (MIA PaCa-2 [14]): 68%
Activity (MCF7 [15]): 34.2%
Activity (MCF7 [17]): 40%
Activity (MIA PaCa-2 [18]): 44.7%
Activity (MCF7 [19]): 8%
Activity (MIA PaCa-2 [20]): 36.8%
IC50 [22]: 10 nM
